Results as given in ChEMBL document CHEMBL2321703, “Identification of novel D-amino acid oxidase inhibitors by in silico screening and their functional characterization in vitro” (J Med Chem, 2013).
pIC50, pKi: −log10 of the molar value. Activity calls are given as the source filed them. The rule behind the calls is not given here.

Legend:
[1] = tested on: D-amino-acid oxidase (Homo sapiens), P14920 [Y224A]; assay: (§1) Inhibition of human recombinant N-terminal His-tagged DAO Y224A mutant expressed in Escherichia coli BL21(DE3) using D-alanine as substrate after 10 mins by Lineweaver-Burk plot analysis
D-amino-acid oxidase (Homo sapiens), P14920 [Y224A], sequence (P14920 whole entry Y224A): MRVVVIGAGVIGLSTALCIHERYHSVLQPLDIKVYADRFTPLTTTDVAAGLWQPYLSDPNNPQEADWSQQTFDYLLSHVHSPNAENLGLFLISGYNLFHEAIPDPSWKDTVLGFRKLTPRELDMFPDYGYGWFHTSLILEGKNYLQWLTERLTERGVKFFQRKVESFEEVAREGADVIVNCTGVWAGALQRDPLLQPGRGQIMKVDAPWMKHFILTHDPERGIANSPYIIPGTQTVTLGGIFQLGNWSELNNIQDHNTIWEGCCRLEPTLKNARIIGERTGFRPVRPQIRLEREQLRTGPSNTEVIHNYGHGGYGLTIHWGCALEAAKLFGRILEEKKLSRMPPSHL

[2] = target: D-amino-acid oxidase (Homo sapiens, UniProt P14920, Y224A); assay: as §1
D-amino-acid oxidase (Homo sapiens, UniProt P14920, Y224A), sequence (P14920 whole entry Y224A): as above

[3] = tested on: D-amino-acid oxidase (Homo sapiens), P14920 [Y224F]; assay: (§2) Inhibition of human recombinant N-terminal His-tagged DAO Y224F mutant expressed in Escherichia coli BL21(DE3) using D-alanine as substrate after 10 mins by Lineweaver-Burk plot analysis
D-amino-acid oxidase (Homo sapiens), P14920 [Y224F], sequence (P14920 whole entry Y224F): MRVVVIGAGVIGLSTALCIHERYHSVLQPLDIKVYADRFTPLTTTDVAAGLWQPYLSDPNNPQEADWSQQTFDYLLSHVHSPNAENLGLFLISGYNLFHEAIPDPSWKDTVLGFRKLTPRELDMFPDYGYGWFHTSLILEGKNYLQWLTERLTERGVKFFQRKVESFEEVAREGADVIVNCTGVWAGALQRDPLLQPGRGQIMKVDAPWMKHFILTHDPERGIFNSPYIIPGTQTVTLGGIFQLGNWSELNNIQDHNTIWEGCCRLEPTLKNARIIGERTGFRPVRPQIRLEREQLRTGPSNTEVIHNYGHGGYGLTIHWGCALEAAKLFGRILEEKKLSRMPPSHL

[4] = target: D-amino-acid oxidase (Homo sapiens, UniProt P14920, Y224F); assay: as §2
D-amino-acid oxidase (Homo sapiens, UniProt P14920, Y224F), sequence (P14920 whole entry Y224F): as above

[5] = target: T1, D-amino-acid oxidase (Homo sapiens, UniProt P14920); assay: Competitive inhibition of human recombinant N-terminal His-tagged DAO expressed in Escherichia coli BL21(DE3) using D-alanine as substrate by Lineweaver-Burk plot analysis
Procedure, shortened: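 Purified N-terminal His-tagged human DAO from E. coli BL21(DE3)pLysS. Colorimetric 2-oxo acid assay in air-saturated 40 mM sodium pyrophosphate pH 8.3 with catalase, 60 μM FAD and 0.5–40 mM D-Ala, 37 °C for 10 min. Stopped with TCA, derivatized with 2,4-dinitrophenylhydrazine, read at A445. Lineweaver–Burk plots; Ki confirmed by slope replot against inhibitor concentration. Three independent experiments.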
Target sequence in this assay (P14920 whole entry, looked up): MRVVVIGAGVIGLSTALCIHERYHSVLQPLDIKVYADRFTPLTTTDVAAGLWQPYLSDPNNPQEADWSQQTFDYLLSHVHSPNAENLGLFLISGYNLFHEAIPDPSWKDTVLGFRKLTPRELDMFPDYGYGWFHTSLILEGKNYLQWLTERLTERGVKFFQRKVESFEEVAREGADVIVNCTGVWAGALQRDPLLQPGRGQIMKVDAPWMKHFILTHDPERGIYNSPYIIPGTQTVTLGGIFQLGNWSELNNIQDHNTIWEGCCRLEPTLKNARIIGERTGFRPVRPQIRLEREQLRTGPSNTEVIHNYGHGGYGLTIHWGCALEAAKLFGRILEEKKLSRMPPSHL

[6] = target: T1, D-amino-acid oxidase; assay: Binding affinity to human recombinant N-terminal His-tagged DAO expressed in Escherichia coli BL21(DE3) at 40 uM after 2 to 30 mins by absorption spectra analysis; details: 200 uM, in the assay text read “at 200 uM” for “at 40 uM”
Procedure, shortened: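 Purified enzyme at 1.7 μg/μL in 10 mM sodium pyrophosphate pH 8.3 with 2 mM EDTA, 5 mM 2-mercaptoethanol, 10% (v/v) glycerol; wavelength scans at 25 °C before and after compound addition (final 40 μM or 200 μM depending on compound), recorded at indicated times; binding inferred from perturbation of the absorption spectrum.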
Target sequence in this assay (P14920 whole entry, looked up): as above

[7] = target: T2, Serine racemase (Homo sapiens, UniProt Q9GZT4); assay: (§3) Inhibition of human recombinant N-terminal His-tagged serine racemase expressed in Escherichia coli BL21(DE3) using L-serine as substrate after 10 mins by fluorescence assay
T2 sequence (Q9GZT4 whole entry): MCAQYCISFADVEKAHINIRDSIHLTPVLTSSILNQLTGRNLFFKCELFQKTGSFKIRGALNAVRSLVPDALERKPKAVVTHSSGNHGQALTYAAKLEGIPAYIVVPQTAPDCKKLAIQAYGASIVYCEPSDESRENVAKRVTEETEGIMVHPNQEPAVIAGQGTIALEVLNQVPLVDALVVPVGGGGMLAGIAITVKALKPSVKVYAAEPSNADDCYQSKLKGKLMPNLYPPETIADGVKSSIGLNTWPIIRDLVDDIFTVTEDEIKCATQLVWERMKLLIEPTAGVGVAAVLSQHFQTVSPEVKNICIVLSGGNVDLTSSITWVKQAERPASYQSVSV
Procedure, shortened: (§4)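 Purified enzyme (30 μg) in 40 mM Tris-HCl pH 8.0, 60 μM pyridoxal phosphate, 1 mM MgCl2, ATP, 1 mM dithiothreitol, 10 mM L-Ser, with compound; 37 °C, 10 min; methanol stop. D-Ser quantified by OPA/Boc-L-cysteine derivatization and reversed-phase HPLC fluorescence (ex 344, em 443 nm).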

[8] = target: T1, D-amino-acid oxidase; assay: Inhibition of human recombinant N-terminal His-tagged DAO expressed in Escherichia coli BL21(DE3) using D-alanine as substrate by colorimetric assay
[9] = target: T1, D-amino-acid oxidase; assay: Inhibition of human recombinant N-terminal His-tagged DAO expressed in Escherichia coli BL21(DE3) using D-serine as substrate by colorimetric assay
[10] = target: T3, D-aspartate oxidase (Homo sapiens, UniProt Q99489); assay: (§5) Inhibition of human recombinant N-terminal His-tagged DDO expressed in Escherichia coli BL21(DE3) using D-aspartate as substrate by colorimetric assay
T3 sequence (Q99489 whole entry): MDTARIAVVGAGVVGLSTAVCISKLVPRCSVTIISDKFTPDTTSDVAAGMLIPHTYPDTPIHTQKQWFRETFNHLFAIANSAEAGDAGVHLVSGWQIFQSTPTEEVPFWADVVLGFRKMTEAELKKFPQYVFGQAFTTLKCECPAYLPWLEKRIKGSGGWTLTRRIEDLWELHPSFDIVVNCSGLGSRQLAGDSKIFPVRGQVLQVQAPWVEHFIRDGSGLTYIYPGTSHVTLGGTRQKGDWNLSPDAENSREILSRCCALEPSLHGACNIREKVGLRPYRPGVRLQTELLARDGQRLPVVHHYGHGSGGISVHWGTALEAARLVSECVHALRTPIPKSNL
Procedure, shortened: (§6)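 Purified enzyme (0.23–4.2 μg) with 10 mM D-Asp in air-saturated 40 mM sodium pyrophosphate pH 8.3, 23 U catalase, 60 μM FAD; 37 °C, 10 min; trichloroacetic acid stop; 2-oxo acid measured as 2,4-dinitrophenylhydrazone at A445.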

[11] = target: T1, D-amino-acid oxidase
Target sequence in this assay (P14920 whole entry): as the sequence (P14920 whole entry, looked up) above

[12] = target: T1, D-amino-acid oxidase; assay: Inhibition of human recombinant N-terminal His-tagged DAO expressed in Escherichia coli BL21(DE3) using D-alanine as substrate by Lineweaver-Burk plot analysis
Target sequence in this assay (P14920 whole entry): as the sequence (P14920 whole entry, looked up) above

[13] = tested on: HEK293; assay: Effect on L-alanine level in G418-resistant HEK293 cells at 17 uM by HPLC analysis relative to vehicle-treated control; format: functional, cell-based; details: Homo sapiens
Procedure, shortened: (§7)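 293/NEO (empty-vector, G418-selected) or 293.HA-hDAO-24 (stable N-terminal HA-tagged human DAO) cells, 1 × 10^6 seeded, maintained in DMEM/10% FBS/800 μg/mL G418; next day fresh medium, compound or vehicle (5% DMSO solution) for 30 min, then 17 mM D-Ala for 24 h. Methanol extraction; D-/L-Ala by OPA/NAC derivatization HPLC with fluorescence; mean ± SD of three assays; Dunnett test vs vehicle.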

[14] = tested on: HEK293/NEO; assay: Effect on L-alanine level in G418-resistant HEK293/NEO cells at 17 uM by HPLC analysis relative to vehicle-treated control; format: functional, cell-based; details: Homo sapiens; procedure, shortened: as §7
[15] = target: T1, D-amino-acid oxidase; details: HEK293/NEO, 17 uM
Target sequence in this assay (P14920 whole entry, looked up): as the sequence (P14920 whole entry, looked up) above

[16] = target: T1, D-amino-acid oxidase; assay: Inhibition of human recombinant N-terminal His-tagged DAO expressed in Escherichia coli BL21(DE3) using D-alanine as substrate assessed as residual activity at 10000 uM by colorimetric assay relative to control
Procedure, shortened: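 Purified enzyme (0.23–4.2 μg) in air-saturated 40 mM sodium pyrophosphate pH 8.3, 23 U catalase, 60 μM FAD, 10 mM D-amino acid substrate, with compound; 37 °C, 10 min; stopped with trichloroacetic acid. 2-Oxo acid reacted with 2,4-dinitrophenylhydrazine, A445 read against substrate-free blank.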
Target sequence in this assay (P14920 whole entry, looked up): as the sequence (P14920 whole entry, looked up) above

[17] = target: T4, Serine racemase (Homo sapiens) (UniProt Q9GZT4); assay: as §3; procedure, shortened: as §4
T4 sequence (whole entry): T2 sequence (Q9GZT4 whole entry)

[18] = target: T5, D-aspartate oxidase (Homo sapiens) (UniProt Q99489); assay: as §5; procedure, shortened: as §6
T5 sequence (whole entry): T3 sequence (Q99489 whole entry)

Row | pIC50 [7] | pIC50 [10] | inhibition [15] | Activity [16] | inhibition [17] | inhibition [8] | inhibition [18] | SMILES | inhibition [1] | pKi [2] | inhibition [3] | pKi [4] | inhibition [5] | Activity [6] | pIC50 [8] | pIC50 [9] | inhibition [9] | pKi [11] | pKi [12] | Activity [13] | Activity [14]
1 | < 4.00 | < 4.00 | inactive |  |  |  |  | O=C(O)c1cc2occc2[nH]1 | Dose-dependent effect |  | Dose-dependent effect |  | Active |  |  |  | Dose-dependent effect |  |  | inactive | inactive
2 | < 2.00 | < 2.00 |  | 67.1% | Dose-dependent effect | Dose-dependent effect | Dose-dependent effect | CCCc1sc(C(=O)O)cc1CC |  |  |  |  |  |  | < 2.00 | 2.10 |  |  |  |  | 

Row | SMILES | pIC50 [7] | pIC50 [10] | inhibition [15] | Activity [16] | inhibition [17] | inhibition [8] | inhibition [18] | inhibition [1] | pKi [2] | inhibition [3] | pKi [4] | inhibition [5] | Activity [6] | pIC50 [8] | pIC50 [9] | inhibition [9] | pKi [11] | pKi [12] | Activity [13] | Activity [14]
3 | O=C(O)c1ccccc1 [BENZOIC ACID] | < 2.00 | < 2.00 |  |  |  |  |  | Dose-dependent effect | 4.43 | Dose-dependent effect | 4.27 | Active | Active | 4.18 | 4.33 | Dose-dependent effect | 5.15 | 4.96 |  | 
